Test results: ChEMBL document CHEMBL1130202, “Biologically active heteroarotinoids exhibiting anticancer activity and decreased toxicity” (J Med Chem, 1997)
Active and inactive are the calls of the source. No cut-off for these calls is given here.

What was measured:
[1] = species on record: Mus musculus; assay: Effect of compound on serum triglycerides levels in mice at high dose on day 29; format: functional
Procedure, shortened: (§1)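 Male B6D2F1 mice dosed daily by oral gavage in corn oil at low, mid 1, mid 2 or high dose. Blood sampled on set days (8, 29, 36, 65) for clinical chemistry, serum alkaline phosphatase and triglycerides. Group mean ± SD reported as % relative to vehicle 1; significance p < 0.05 versus corn oil vehicle.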

[2] = species on record: Mus musculus; assay: Approximate day to 10% weight loss in mice at low dose; format: functional
Procedure, shortened: (§2)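 Male B6D2F1 mice dosed daily by gavage in corn oil; body weights followed to termination (day 65, or day 25 for TTNPB 0.01/0.05 mg/kg/day groups) and compared with the matching vehicle group. Value is approximate day of onset of 10% body weight reduction versus vehicle.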

[3] = species on record: Mus musculus; assay: Calculated 30-day maximally tolerated dose based on 10% weight loss in mice at high dose; format: functional
[4] = species on record: Mus musculus; assay: Total dose of 10% weight loss in mice at high dose; format: functional
[5] = species on record: Mus musculus; assay: Effect of compound on Spleen to body weight ratios in mice at mid dose 1 on day 65; format: functional
Procedure, shortened: (§3)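 Male B6D2F1 mice dosed daily by gavage with compound in corn oil; vehicle 1 (corn oil) controls run to termination on day 65. Low, mid 1, mid 2 and high dose groups, with dosage increases partway through the study. Organ-to-body weight ratios (×1000) taken at necropsy on day 65, reported as mean ± SD for 4 to 8 animals and as % difference from vehicle.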

[6] = Mortality rate in mice in high dose; format: ADME; details: mouse, in vivo
Procedure, shortened: (§4)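 Male B6D2F1 mice given compound daily by gavage in corn oil at the stated dose levels, with corn oil vehicle controls. Deaths counted as animals found dead or sacrificed moribund, with day(s) of death recorded. Heteroarotinoid groups ran to day 65 and low-dose reference groups to day 25.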

[7] = species on record: Mus musculus; assay: Total dose of 10% weight loss in mice at mid dose 1; format: functional
[8] = Mortality rate in mice in mid dose 2; format: ADME; details: mouse, in vivo; procedure, shortened: as §4
[9] = species on record: Mus musculus; assay: Approximate day to 10% weight loss in mice at mid dose 2; format: functional; procedure, shortened: as §2
[10] = species on record: Mus musculus; assay: Total dose of 10% weight loss in mice at mid dose 2; format: functional
[11] = species on record: Mus musculus; assay: Effect of compound on Spleen to body weight ratios in mice at low dose on day 65; format: functional; procedure, shortened: as §3
[12] = species on record: Mus musculus; assay: Effect of compound on right testicle to body weight ratios in mice at low dose on day 65; format: functional; procedure, shortened: as §3
[13] = test system: CC-B; assay: Relative transcriptional activation activity relative to t-RA; format: functional, Homo sapiens
Procedure, shortened: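 CC-B reporter cells (CC-1 cervical line carrying a CAT gene under a RARE with a tk promoter) were seeded at 4×10^5 cells/well in MEM with nonessential amino acids, pyruvate and 10% FBS, the serum lots having negligible t-RA by HPLC. Triplicate cultures were screened at 10^-6 M with 0.1% DMSO final. After 48 h, CAT activity ([3H]acetyl-CoA) per mg protein was taken as treated/control and expressed relative to t-RA. Average of three experiments.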

[14] = species on record: Mus musculus; assay: Effect of compound on serum Alkaline phosphatase levels in mice at low dose on day 65; format: functional; procedure, shortened: as §1
[15] = species on record: Mus musculus; assay: Approximate day to 10% weight loss in mice at mid dose 1; format: functional; procedure, shortened: as §2
[16] = species on record: Mus musculus; assay: Approximate day to 10% weight loss in mice at high dose; format: functional; procedure, shortened: as §2
[17] = species on record: Mus musculus; assay: Effect of compound on right testicle to body weight ratios in mice at mid dose 2 on day 65; format: functional; procedure, shortened: as §3
[18] = species on record: Mus musculus; assay: Effect of compound on serum Alkaline phosphatase levels in mice at mid dose 2 on day 65; format: functional; procedure, shortened: as §1
[19] = species on record: Mus musculus; assay: Average number of fractures per mouse at mid dose 2
[20] = species on record: Mus musculus; assay: Effect of compound on serum Alkaline phosphatase levels in mice at high dose on day 36; format: functional; procedure, shortened: as §1
[21] = species on record: Mus musculus; assay: Effect of compound on adrenal to body weight ratios in mice at mid dose 2 on day 65; format: functional; procedure, shortened: as §3
[22] = species on record: Mus musculus; assay: Calculated 30-day maximally tolerated dose based on 10% weight loss in mice at low dose; format: functional
[23] = species on record: Mus musculus; assay: Average number of fractures per mouse at high dose
[24] = species on record: Mus musculus; assay: Effect of compound on adrenal to body weight ratios in mice at mid dose 1 on day 65; format: functional; procedure, shortened: as §3
[25] = species on record: Mus musculus; assay: Effect of compound on thymus to body weight ratios in mice at mid dose 2 on day 65; format: functional
Procedure, shortened: (§5)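 Male B6D2F1 mice were dosed daily by gavage in corn oil, with TTNPB given at 0.1–0.8 or 0.01/0.05 mg/kg/day. Thymus-to-body weight ratio (×1000) was taken at necropsy on day 65 against vehicle 1, or on day 25 for the 0.01/0.05 groups against vehicle 2. Mean ± SD of 4–8 animals, reported as % difference from vehicle.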

[26] = species on record: Mus musculus; assay: Effect of compound on Spleen to body weight ratios in mice at mid dose 2 on day 65; format: functional; procedure, shortened: as §3
[27] = species on record: Mus musculus; assay: Effect of compound on right testicle to body weight ratios in mice at mid dose 1 on day 65; format: functional; procedure, shortened: as §3
[28] = species on record: Mus musculus; assay: Effect of compound on adrenal to body weight ratios in mice at low dose on day 65; format: functional; procedure, shortened: as §3
[29] = species on record: Mus musculus; assay: Average number of fractures per mouse at low dose
[30] = species on record: Mus musculus; assay: Effect of compound on serum triglycerides levels in mice at mid dose 1 on day 29; format: functional
Procedure, shortened: (§6)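 Male B6D2F1 mice were gavaged daily with compound in corn oil at low, mid 1, mid 2 or high dose. Serum triglycerides and circulating white blood cells were measured on the stated day (8, 29, 36, 65). Values are group mean ± SD expressed as % relative to corn-oil vehicle, with significance at p ≤ 0.05.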

[31] = species on record: Mus musculus; assay: Average number of fractures per mouse at mid dose 1
[32] = species on record: Mus musculus; assay: Calculated 30-day maximally tolerated dose based on 10% weight loss in mice at mid dose 1; format: functional
[33] = species on record: Mus musculus; assay: Effect of compound on thymus to body weight ratios in mice at low dose on day 65; format: functional; procedure, shortened: as §5
[34] = species on record: Mus musculus; assay: Calculated 30-day maximally tolerated dose based on 10% weight loss in mice at mid dose 2; format: functional
[35] = species on record: Mus musculus; assay: Effect of compound on thymus to body weight ratios in mice at mid dose 1 on day 65; format: functional; procedure, shortened: as §5
[36] = species on record: Mus musculus; assay: Total dose of 10% weight loss in mice at low dose; format: functional
[37] = species on record: Mus musculus; assay: Effect of compound on serum triglycerides levels in mice at mid dose 2 on day 29; format: functional; procedure, shortened: as §6
[38] = species on record: Mus musculus; assay: Avoiding pressure on limbs in mice at mid dose 2 with Hypervitaminosis; 0/16; format: functional, organism-based; details: Limb
[39] = species on record: Mus musculus; assay: Effect of compound on adrenal to body weight ratios in mice at high dose on day 65; format: functional; procedure, shortened: as §3
[40] = species on record: Mus musculus; assay: Effect of compound on serum triglycerides levels in mice at low dose on day 29; format: functional; procedure, shortened: as §1
[41] = species on record: Mus musculus; assay: Avoiding pressure on limbs in mice at low dose with Hypervitaminosis; 0/16; format: functional, organism-based; details: Limb
[42] = species on record: Mus musculus; assay: Effect of compound on serum triglycerides levels in mice at low dose on day 36; format: functional; procedure, shortened: as §1
[43] = species on record: Mus musculus; assay: Effect of compound on thymus to body weight ratios in mice at high dose on day 65; format: functional; procedure, shortened: as §5
[44] = species on record: Mus musculus; assay: Effect of compound on serum Alkaline phosphatase levels in mice at low dose on day 29; format: functional; procedure, shortened: as §1

C/C(=C\c1ccc(C(=O)O)cc1)c1ccc2c(c1)C(C)(C)CCO2
Activity [1]: 192 | Activity [2]: >65 | Max tolerated dose [3]: 9.4 mg/kg | Dose [4]: 280.8 mg/kg | Activity [5]: 5 | Mortality [6]: 8 day of death | Dose [7]: 190.2 mg/kg | Mortality [8]: 4 day of death | Activity [9]: 41 | Dose [10]: 220.6 mg/kg | Activity [11]: 3.6 | Activity [12]: 1.9 | Relative activity [13]: 31 | Activity [14]: 115 | Activity [15]: 51 | Activity [16]: 36 | Activity [17]: 1.9 | Activity [18]: 134.8 | Activity [19]: 3.4 | Activity [20]: 86.3 | Activity [21]: 0.3 | Max tolerated dose [22]: >4.9 mg/kg | Activity [23]: 1.3 | Activity [24]: 0.4 | Activity [25]: 0.9 | Activity [26]: 7.1 | Activity [27]: 2 | Activity [28]: 0.3 | Activity [29]: 0.4 | Activity [30]: 175.9 | Activity [31]: 1.9 | Max tolerated dose [32]: 6.3 mg/kg | Activity [33]: 1.5 | Max tolerated dose [34]: 7.4 mg/kg | Activity [35]: 1.3 | Dose [36]: 147.1 mg/kg

CC(/C=C/C=C(\C)c1ccc2c(c1)C(C)(C)CCS2)=C\C(=O)O
Activity [1]: 164.2 | Activity [2]: >65 | Max tolerated dose [3]: 33.9 mg/kg | Activity [37]: 153.4 | Dose [4]: 1016.8 mg/kg | Activity [5]: 2 | Mortality [6]: 0 day of death | Dose [7]: >414.2 mg/kg | Mortality [8]: 0 day of death | Activity [9]: >65 | Dose [10]: >828.4 mg/kg | Activity [12]: 2.6 | Relative activity [13]: 52 | Activity [14]: 127.5 | Activity [38]: inactive | Activity [15]: >65 | Activity [39]: 2.6 | Activity [16]: 54 | Activity [17]: 2.8 | Activity [18]: 137 | Activity [19]: 0 | Activity [40]: 176.4 | Activity [20]: 84.6 | Activity [21]: 0.3 | Max tolerated dose [22]: >6.9 mg/kg | Activity [23]: 0.3 | Activity [24]: 0.3 | Activity [25]: 1.6 | Activity [26]: 2.2 | Activity [27]: 3.1 | Activity [41]: inactive | Activity [28]: 0.3 | Activity [29]: 0 | Activity [42]: 194.9 | Activity [30]: 174.1 | Max tolerated dose [32]: >13.8 mg/kg | Activity [33]: 1.7 | Activity [43]: 1.5 | Max tolerated dose [34]: >27.6 mg/kg | Activity [35]: 1.5 | Activity [44]: 94.9 | Dose [36]: >207.1 mg/kg
